The target of one series is Ryanodine receptor 3 (Mus musculus, UniProt A2AGL3). Nature of the series: Binding affinity to ryanodine receptor in Mus musculus albino Swiss-Webster (mouse) brain.
Series [1] is described as follows: Toxicity in ip dosed Mus musculus albino Swiss-Webster (mouse) […]. It is filed as organism-based. Particulars: in vivo. In short, it runs like this:
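Male albino Swiss-Webster mice, 18–22 g; ryanoid given ip in methoxytriglycol (50 μL); mortality read at 24 h.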

Series [2] addresses Ryanodine receptor 1 (Oryctolagus cuniculus) (UniProt P11716). In words: Displacement of [3H]ryanodine from Ca2+-ryanodine receptor in Oryctolagus cuniculus (rabbit) skeletal muscle sarcoplasmic reticulum after 1 hr by competitive inhibition assay in presence of ATP relative to ryanodine. In outline:
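Unlabeled ryanoid introduced in DMSO (1% final) before incubation. Filtration, washes in 150 mM KCl/10 mM Hepes pH 7.4. Nonspecific binding: 10 μM dehydroryanodine. IC50 from LIGAND; duplicate experiments.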
For orientation: In a radioligand displacement assay an active substance lowers the binding of a labelled ligand.

The test system of series [3] is Musca domestica. Nature of the series: Toxicity against SCR-susceptible Musca domestica (house fly) assessed as mortality compound administered by intrathoracic injection 1 to 2 hr after piperonyl butoxide treatment measured 24 hr post compound treatment relative to ryanodine. It is filed as functional.
The target of series [4] is Ryanodine receptor 1 (Oryctolagus cuniculus) (UniProt P11716). Nature of the series: Displacement of [3H]ryanodine from Ca2+-ryanodine receptor in Oryctolagus cuniculus (rabbit) skeletal muscle sarcoplasmic reticulum after 2 hr by competitive inhibition assay relative to ryanodine. In short, it runs like this:
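No ATP. […] Ryanoid given in DMSO (1% final). Glass-fiber filtration; three washes with ice-cold buffer a using Tris HCl instead of Hepes. Nonspecific binding with 10 μM dehydroryanodine. IC50 calculated by LIGAND; duplicate experiments.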

The subject of series [5] is Musca domestica. Nature of the series: Toxicity against SCR-susceptible Musca domestica (house fly) assessed as immobility compound administered by intrathoracic injection 1 to 2 hr after piperonyl butoxide treatment measured 4 hr post compound treatment relative to ryanodine. Type of series: functional. In short, it runs like this:
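Adult female flies pretreated with piperonyl butoxide (5 μg in 0.5 μL acetone, ventral abdomen); 1-2 h later, 0.22 μL ryanoid in DMSO injected into the thorax. Knockdown scored at 4 h and KD50 derived. Ten flies per dose, 1.50-2-fold dose steps, two or more experiments (or single determinations where estimated).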

Series [6] concerns the target Ryanodine receptor 3 (Mus musculus) (UniProt A2AGL3). In words: Binding affinity to ryanodine receptor in Mus musculus albino Swiss-Webster (mouse) brain relative to ryanodine.

The text below walks through data of ChEMBL document CHEMBL3046867, “Bioactive ryanoids from nucleophilic additions to 4,12-seco-4,12-dioxoryanodine” (J Med Chem, 1993).

Chain of Ryanodine receptor 1 (Oryctolagus cuniculus) (P11716 whole entry): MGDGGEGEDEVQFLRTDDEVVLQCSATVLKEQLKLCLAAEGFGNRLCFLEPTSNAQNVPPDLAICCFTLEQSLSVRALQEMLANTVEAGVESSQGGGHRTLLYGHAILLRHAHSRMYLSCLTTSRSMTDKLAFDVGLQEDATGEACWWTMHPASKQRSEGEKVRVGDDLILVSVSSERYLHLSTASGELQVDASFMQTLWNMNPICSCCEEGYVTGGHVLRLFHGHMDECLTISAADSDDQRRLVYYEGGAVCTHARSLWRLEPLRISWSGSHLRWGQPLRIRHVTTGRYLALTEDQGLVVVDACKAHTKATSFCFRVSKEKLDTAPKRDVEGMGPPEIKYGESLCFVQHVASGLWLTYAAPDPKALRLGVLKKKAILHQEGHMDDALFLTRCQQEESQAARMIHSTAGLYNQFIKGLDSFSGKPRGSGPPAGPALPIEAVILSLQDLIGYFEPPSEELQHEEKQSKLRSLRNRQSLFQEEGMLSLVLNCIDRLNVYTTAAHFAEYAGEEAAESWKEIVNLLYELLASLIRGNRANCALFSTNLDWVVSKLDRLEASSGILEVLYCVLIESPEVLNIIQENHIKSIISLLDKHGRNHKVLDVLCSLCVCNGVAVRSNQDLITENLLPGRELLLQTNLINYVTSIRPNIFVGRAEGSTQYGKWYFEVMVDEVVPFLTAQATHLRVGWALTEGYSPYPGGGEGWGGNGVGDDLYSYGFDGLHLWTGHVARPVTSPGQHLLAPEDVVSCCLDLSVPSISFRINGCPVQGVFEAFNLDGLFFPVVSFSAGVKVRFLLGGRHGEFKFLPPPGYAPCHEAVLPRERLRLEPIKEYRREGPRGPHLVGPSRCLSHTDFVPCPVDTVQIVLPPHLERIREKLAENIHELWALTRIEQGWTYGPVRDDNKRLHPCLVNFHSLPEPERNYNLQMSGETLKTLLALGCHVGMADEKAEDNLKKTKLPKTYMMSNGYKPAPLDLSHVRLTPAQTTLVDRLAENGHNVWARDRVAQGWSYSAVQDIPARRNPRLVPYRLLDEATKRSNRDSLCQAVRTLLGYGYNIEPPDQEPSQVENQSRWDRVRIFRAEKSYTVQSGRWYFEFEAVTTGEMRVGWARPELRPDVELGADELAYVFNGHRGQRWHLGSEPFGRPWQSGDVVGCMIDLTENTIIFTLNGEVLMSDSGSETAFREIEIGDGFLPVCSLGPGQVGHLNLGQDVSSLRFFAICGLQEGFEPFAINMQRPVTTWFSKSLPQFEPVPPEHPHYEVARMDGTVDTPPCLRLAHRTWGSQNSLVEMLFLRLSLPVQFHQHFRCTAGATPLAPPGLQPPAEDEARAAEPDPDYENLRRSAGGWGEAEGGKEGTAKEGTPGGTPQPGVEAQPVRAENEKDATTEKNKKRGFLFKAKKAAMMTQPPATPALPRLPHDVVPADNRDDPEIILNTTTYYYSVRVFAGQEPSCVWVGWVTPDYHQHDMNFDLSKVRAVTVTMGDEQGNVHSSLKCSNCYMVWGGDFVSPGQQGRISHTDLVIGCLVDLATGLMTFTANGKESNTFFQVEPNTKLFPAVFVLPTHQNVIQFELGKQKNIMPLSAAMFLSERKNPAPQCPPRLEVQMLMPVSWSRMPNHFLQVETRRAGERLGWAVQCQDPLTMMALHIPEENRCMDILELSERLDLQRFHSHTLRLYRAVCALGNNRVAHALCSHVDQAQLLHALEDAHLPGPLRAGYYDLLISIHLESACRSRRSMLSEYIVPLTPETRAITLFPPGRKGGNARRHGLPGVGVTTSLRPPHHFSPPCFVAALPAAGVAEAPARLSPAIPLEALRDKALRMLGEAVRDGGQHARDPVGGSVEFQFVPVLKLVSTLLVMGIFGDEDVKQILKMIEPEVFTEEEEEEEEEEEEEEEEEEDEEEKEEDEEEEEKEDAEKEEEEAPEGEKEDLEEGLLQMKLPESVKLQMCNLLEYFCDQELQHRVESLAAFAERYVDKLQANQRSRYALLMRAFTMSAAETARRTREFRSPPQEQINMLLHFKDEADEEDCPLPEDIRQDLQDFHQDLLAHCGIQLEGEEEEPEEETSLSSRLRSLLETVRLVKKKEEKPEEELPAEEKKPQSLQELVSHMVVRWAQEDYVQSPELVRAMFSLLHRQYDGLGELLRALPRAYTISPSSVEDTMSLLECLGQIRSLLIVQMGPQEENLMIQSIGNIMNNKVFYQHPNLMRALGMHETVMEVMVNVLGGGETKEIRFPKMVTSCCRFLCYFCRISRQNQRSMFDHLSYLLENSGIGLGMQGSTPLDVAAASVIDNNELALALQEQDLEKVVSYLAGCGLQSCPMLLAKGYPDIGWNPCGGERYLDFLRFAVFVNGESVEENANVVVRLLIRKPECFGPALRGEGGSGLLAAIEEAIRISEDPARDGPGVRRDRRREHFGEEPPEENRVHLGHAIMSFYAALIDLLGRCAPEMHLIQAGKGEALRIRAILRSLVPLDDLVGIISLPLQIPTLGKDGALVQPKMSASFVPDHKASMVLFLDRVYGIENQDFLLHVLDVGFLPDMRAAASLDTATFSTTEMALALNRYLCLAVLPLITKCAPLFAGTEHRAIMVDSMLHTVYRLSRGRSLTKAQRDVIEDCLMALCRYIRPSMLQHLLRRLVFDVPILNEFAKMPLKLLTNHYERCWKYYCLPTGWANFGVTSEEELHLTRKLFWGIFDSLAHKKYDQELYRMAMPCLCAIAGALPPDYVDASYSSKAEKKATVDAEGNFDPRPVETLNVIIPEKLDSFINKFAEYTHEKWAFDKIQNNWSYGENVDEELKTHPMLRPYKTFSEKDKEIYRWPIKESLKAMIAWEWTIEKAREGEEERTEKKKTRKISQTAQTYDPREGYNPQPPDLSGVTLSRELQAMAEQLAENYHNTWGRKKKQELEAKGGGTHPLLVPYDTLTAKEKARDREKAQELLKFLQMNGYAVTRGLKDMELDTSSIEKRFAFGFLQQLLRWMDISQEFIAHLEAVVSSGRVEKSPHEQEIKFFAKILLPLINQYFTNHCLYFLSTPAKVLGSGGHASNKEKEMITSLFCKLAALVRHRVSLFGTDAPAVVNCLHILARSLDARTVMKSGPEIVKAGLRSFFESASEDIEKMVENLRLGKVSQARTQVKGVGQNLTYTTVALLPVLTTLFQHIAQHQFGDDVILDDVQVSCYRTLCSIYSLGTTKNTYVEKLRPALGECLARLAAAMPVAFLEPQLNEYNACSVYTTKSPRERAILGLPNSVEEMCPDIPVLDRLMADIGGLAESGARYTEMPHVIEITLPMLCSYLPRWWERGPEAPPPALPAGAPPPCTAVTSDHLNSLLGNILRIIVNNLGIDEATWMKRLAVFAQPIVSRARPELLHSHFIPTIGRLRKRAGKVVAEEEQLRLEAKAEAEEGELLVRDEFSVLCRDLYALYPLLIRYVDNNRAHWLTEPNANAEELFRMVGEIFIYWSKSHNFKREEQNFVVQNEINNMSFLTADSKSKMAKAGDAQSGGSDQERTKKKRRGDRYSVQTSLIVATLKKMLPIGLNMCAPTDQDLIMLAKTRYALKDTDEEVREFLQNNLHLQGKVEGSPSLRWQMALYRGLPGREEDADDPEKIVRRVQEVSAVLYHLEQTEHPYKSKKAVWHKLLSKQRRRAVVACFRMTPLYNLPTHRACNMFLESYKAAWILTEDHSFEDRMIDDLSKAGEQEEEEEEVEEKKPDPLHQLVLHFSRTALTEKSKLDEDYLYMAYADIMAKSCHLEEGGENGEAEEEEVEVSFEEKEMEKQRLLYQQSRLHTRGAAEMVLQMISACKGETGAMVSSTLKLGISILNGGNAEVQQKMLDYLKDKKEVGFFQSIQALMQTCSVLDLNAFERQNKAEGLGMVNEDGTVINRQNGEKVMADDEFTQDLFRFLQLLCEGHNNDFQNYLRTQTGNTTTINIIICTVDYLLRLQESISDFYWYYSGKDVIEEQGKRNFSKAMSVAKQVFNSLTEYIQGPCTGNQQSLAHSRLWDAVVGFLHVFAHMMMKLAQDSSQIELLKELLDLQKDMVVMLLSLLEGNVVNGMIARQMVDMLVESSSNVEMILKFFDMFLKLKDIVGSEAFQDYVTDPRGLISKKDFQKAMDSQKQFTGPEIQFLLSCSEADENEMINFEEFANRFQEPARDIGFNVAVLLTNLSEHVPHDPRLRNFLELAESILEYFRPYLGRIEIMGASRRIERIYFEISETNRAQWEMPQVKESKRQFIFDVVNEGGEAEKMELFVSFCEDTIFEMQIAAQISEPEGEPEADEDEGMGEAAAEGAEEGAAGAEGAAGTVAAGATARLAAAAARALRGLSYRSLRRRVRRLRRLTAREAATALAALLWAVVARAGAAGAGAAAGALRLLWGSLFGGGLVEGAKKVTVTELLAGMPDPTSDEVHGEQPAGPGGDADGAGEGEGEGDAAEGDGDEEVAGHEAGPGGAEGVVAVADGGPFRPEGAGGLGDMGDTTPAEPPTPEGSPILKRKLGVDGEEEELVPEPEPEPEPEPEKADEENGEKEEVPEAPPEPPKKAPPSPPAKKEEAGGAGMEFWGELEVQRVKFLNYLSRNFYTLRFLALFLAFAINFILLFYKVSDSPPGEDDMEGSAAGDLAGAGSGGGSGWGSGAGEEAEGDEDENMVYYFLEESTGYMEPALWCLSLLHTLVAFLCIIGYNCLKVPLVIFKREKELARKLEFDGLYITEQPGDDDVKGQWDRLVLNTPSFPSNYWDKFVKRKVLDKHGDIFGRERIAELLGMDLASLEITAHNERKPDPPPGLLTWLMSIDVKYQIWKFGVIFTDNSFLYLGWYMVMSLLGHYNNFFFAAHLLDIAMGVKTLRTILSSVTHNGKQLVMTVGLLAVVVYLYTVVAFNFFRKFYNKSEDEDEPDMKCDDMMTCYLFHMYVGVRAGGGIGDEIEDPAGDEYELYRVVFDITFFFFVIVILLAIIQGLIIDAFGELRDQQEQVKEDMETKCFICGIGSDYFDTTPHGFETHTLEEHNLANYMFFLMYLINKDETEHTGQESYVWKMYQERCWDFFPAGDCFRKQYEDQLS

As a reminder, the IC50 is the concentration that inhibits the measured activity by half. As usually defined, the LD50 is the dose at which mortality reaches 50%. On Ryanodine receptor 3, `CC(C)[C@@]1(O)[C@@H](OC(=O)c2ccc[nH]2)[C@@]2(O)[C@@]3(C)C[C@]4(O)O[C@@]5([C@H](O)[C@@H](C)CC[C@]35O)[C@@]2(O)[C@@]14C` [RYANODINE] showed an IC50 of 3.3 nM. In addition, in series [1], the LD50 stood at 0.49 mg/kg.

As to `CC(C)[C@@]1(O)[C@@H](OC(=O)c2ccc[nH]2)[C@]2(O)O[C@H]3[C@]45O[C@@](O)(C[C@@]2(C)[C@@]4(O)CC[C@H](C)[C@H]5O)[C@]31C`, the Ratio in series [2] amounted to 64; in the series with Musca domestica [3], 120; in series [4] it was 62; in the series with Musca domestica [5], 270; in series [6] it was 54. In series [1], this compound had an LD50 of 0.15 mg/kg.
